MrgX1 PAM = human MrgX1 positive allosteric modulation, primary screen | hit rate 0.63% among 310,000 | MrgX1-HEK293, Fluo-4 calcium flux, FDSS; hits give high values | AID 588675 | Q96LB2 | B-score at 10 µM;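 active means plate-corrected calcium response at least 3 library SD above typical, normal starting fluorescence, not activating the receptor alone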;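 further: compound read alongside a low EC10 to EC30 dose of BAM8-22 agonist; peak minus trough fluorescence over baseline measured at the second addition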
Target sequence (Q96LB2 whole entry, looked up): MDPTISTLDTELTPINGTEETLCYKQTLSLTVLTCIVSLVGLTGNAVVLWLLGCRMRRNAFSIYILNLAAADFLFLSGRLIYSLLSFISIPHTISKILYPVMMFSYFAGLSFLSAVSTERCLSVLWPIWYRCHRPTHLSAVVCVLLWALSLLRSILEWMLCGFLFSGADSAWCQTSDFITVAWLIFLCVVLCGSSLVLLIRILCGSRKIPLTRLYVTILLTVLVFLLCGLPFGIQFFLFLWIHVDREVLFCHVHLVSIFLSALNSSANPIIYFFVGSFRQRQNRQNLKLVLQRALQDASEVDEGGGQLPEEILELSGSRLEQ
MrgX1 antagonist = antagonists of human MrgX1 receptor | MRGX1-HEK293 calcium flux, Fluo-4, BAM8-22 antagonism; hits give low values | Q96LB2 | B-score at 10 µM | AID 588676 | hit rate 1.3% among 310,000;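 active means calcium-response B-score plate-corrected more than 3 library SD below zero, starting fluorescence within 5 deviations, no agonist response on first addition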;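 further: peak minus trough fluorescence over baseline after final BAM8-22 challenge near maximal dose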
MrgX1 agonist = agonists of human MrgX1 receptor; B-score at 10 µM; hit rate 0.44% among 310,000; AID 588627; Q96LB2; MrgX1-HEK293 cells, Fluo-4 calcium fluorescence, agonist mode; hits give high values;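 active means calcium response B-score plate-corrected fluorescence ratio at least 3 library SD, with starting fluorescence B-score inside 5 SD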
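Test system: HEK293 cells stably expressing human MrgX1 receptor; Input: fifteen thousand cells per well; Dosing: compound delivered in addition one of three; Schedule: overnight seeding, then 1 h dark dye loading; Technique: Fluo-4 NW calcium fluorescence; Measure: B-scored fluorescence response ratio; Controls: positive and negative controls per plate.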
RGS4 act = RGS4 potentiation or activation; HEK293 M3R/inducible RGS4, carbachol calcium flux Fluo4; hits give low values; B-score at 10 µM; hit rate 0.92% among 310,000; AID 463111;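 active means B-score of the integrated calcium signal more than 4 SD below the library mean, with starting fluorescence not abnormally high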;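 further: negative B-score means reduced calcium response which marks RGS4 activation or potentiation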
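System: HEK293 FlpIn-TREx cells, stable M3R, doxycycline-inducible RGS4. Timing: overnight RGS4 induction, 30 min dye load 37 °C, 20 min compound RT. Also added: carbachol, ECmax concentration. Measured by: Fluo4 fluorescence kinetic imaging of calcium. Evaluation: integrated calcium ratio converted to B score.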
RGS4 block = human RGS4 inhibition; P49798; B-score at 10 µM; hit rate 0.45% among 310,000; HEK293 M3R/RGS4 inducible, Fluo-4 calcium flux; hits give high values; triggered by carbachol at its EC20;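 active means B-score, a plate-corrected calcium signal, over three deviations above library mean, with baseline fluorescence within five deviations of library mean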;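 further: RGS4 expression induced by doxycycline in cells with stable M3 receptor; B-score is computed from the integrated fluorescence ratio over baseline after carbachol; higher B-score means a larger calcium signal and so more RGS4 inhibition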
Target sequence (P49798 whole entry, looked up): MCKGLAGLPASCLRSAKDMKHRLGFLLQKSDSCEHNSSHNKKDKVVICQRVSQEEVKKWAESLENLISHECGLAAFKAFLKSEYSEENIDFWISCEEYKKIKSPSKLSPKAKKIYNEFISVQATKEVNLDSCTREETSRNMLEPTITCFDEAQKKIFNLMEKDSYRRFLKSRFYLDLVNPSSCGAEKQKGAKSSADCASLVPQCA
Of the large screens only hits and unclear results are named; the others gave an inactive call. Most compounds without a hit are left out; they make up all but 3.5% or so of the library.

COc1cc(N/C=C(\C(C)=O)c2ccccc2)cc(OC)c1	MrgX1 agonist 30 (no result: RGS4 act, RGS4 block)
COC(=O)c1cc(Cl)c(NC(=O)c2cc3ccccc3o2)cc1OC	none
O=[N+]([O-])c1cc(-c2nnc(Nc3ccc(O)cc3)c3ccccc23)ccc1N1CCOCC1	MrgX1 antagonist -4.7
CC(=O)C(C(C)=O)c1cc(NS(=O)(=O)c2ccccc2)ccc1NS(=O)(=O)c1ccccc1	MrgX1 PAM 12.9
Cc1ccc(S(=O)(=O)Nc2c(O)ccc3ccccc23)cc1	MrgX1 agonist 47
N#C/C(=N\Nc1cccc(C(F)(F)F)c1)C(=O)c1csc(-c2cccnc2)n1	MrgX1 antagonist -5.7
Cc1cccc(-n2cnc3cc([N+](=O)[O-])ccc32)c1	MrgX1 PAM 8.2
CN(C)/C=C1\C(=O)N(c2ccc([N+](=O)[O-])cc2)N=C1c1ccccc1	MrgX1 agonist 50
O=C(Nc1ccccc1)N1CCC(c2ccccc2)C1 (stereo unspecified)	none
COC1=C/C(=C/c2c(N)n3nc(CC(=O)N4CCCC4)sc3nc2=O)C=CC1=O	MrgX1 antagonist -5.9
O=C(COc1ccc(Cl)cc1Cl)N1CCN(c2ccccn2)CC1	none
CCN(CC)S(=O)(=O)c1ccc(C(=O)NC(=S)N(CCC#N)Cc2cccnc2)cc1	none
Oc1cccc(-c2nc3c4c(ncn3n2)-c2ccccc2CC42CCCC2)c1	none
Cc1nccn1CC(=O)N/N=C/c1cc(Br)cs1	MrgX1 antagonist -5.3
CCOP(=O)(Nc1ccc2oc(=O)c3ccccc3c2c1)OCC	none
O=c1oc2ccccc2nc1/C=C(O)/C=C/c1ccc(F)cc1	none
COC(=O)CSc1nnc(CCc2ccccc2)n1C	none
O=C(NC1CCCC1)C(c1cccs1)N(CC1CCCO1)C(=O)Cc1cccs1 (stereo unspecified)	none
Cc1cc(C)cc(N(CCC#N)C(=O)COC(=O)c2ccc(OCc3c(C)noc3C)cc2)c1	none
C=CCNC(=O)c1c(Br)cnn1-c1ccc(C)cc1	none
Clc1ccc(OCc2nnc(-c3ccccc3Br)o2)c(Cl)c1	none
COc1cccc(CN2CCN(C(=O)c3cc(-c4ccncc4)nc4ccc(C)cc34)CC2)c1	RGS4 act -7
COc1cc([C@@H]2CC=C(C(=O)O)[C@H](c3ccc(Cl)cc3)N2S(=O)(=O)c2ccc(C)cc2)cc(OC)c1OC	none (no result: RGS4 act, RGS4 block)
c1cc2c3c(cccc3c1)C(N1CCCCCC1)=N2	RGS4 act -7.4
Cc1ccc(S(=O)(=O)CCC(=O)OCC(=O)c2cc(C)ccc2C)cc1	none
O=C(Cn1c(-c2ccccc2)c[n+]2ccsc12)c1ccc(Br)cc1	RGS4 act -8.1
CC(C)C(c1nnnn1Cc1ccc(F)cc1)N1CCN(Cc2ccc3c(c2)OCO3)CC1 (stereo unspecified)	RGS4 act -7.2
CCOC(=O)CCNC(=O)N1CCCC(CNS(=O)(=O)c2cccs2)C1 (stereo unspecified)	none
CSc1cccc(NC(=O)/C=C/c2ccco2)c1	MrgX1 PAM 6.5
Cc1ccc(-n2nnnc2-c2cccs2)cc1[N+](=O)[O-]	RGS4 act -7.4
CCCCn1c(N)c(N(CCC(C)C)C(=O)c2ccc3c(c2)OCO3)c(=O)[nH]c1=O	MrgX1 antagonist -5.7
CCc1ccc(Nc2n[n+](-c3ccccc3)c(/C=C/c3ccccc3)s2)cc1	MrgX1 PAM 7.4
CCCCn1c(N)c(N(CC(C)C)C(=O)Cc2ccc3c(c2)OCCO3)c(=O)[nH]c1=O	none
CN(CC(=O)Nc1ccccc1Cl)CC(=O)Nc1ccccc1[N+](=O)[O-]	MrgX1 PAM 10
Cc1ccc(C2NC(c3ccc(C)cc3)C(C)C(=NO)C2C)cc1 (stereo unspecified)	MrgX1 PAM 12
C#CCOCCOCCOCCNc1nc(N2CCN(C(=O)CCCCCCCCCCNC(=O)Cn3cc(CCCCCN)nn3)CC2)nc(N2CCN(C(=O)CCCCCCCCCCNC(=O)[C@@H]([C@H](C)O)n3cc(C)nn3)CC2)n1	MrgX1 PAM 11 (no result: RGS4 act, RGS4 block)
c1ccc2c(c1)[nH]c1c(N3CCCC3)ncnc12	none
COc1ccc(OCCCC(=O)OC(C)C(=O)Nc2ccc(S(N)(=O)=O)cc2)cc1 (stereo unspecified)	none
Cc1ccc(NC(=O)/C(C#N)=C(\N)C(Cl)(Cl)Cl)nc1	MrgX1 agonist 28
CCOc1ccc(NC(=O)c2ccc3c(c2)CCN3S(C)(=O)=O)cc1	none
Cc1ccc2c(C(=O)CN3CCOCC3)c(C)[nH]c2c1	none
COc1ccc(CN(CCC(c2ccccc2)c2ccc(OC(C)C)cc2)C(=O)CCl)cc1OC (stereo unspecified)	MrgX1 PAM 10, RGS4 act -7.1
NC(=O)CSc1oc(-c2ccco2)nc1S(=O)(=O)c1ccc(Br)cc1	none
Cc1nn(Cc2ccccc2)c(C)c1NC(=O)CSc1n[nH]c(C)c1[N+](=O)[O-]	none
CC12CCC(C/C1=N\OC(=O)c1c(F)cccc1F)C2(C)C (stereo unspecified)	MrgX1 agonist 54
Cc1ccc(S(=O)(=O)c2cn(Cc3ccc(F)cc3)c3cc4c(cc3c2=O)OCO4)cc1	MrgX1 antagonist -4.6
O=C1OC(c2ccc(F)cc2)=C/C1=C\c1ccc([N+](=O)[O-])o1	MrgX1 antagonist -7.8
COc1ccc(/C=C(\C#N)c2nc3ccccc3[nH]2)cc1O	none (no result: MrgX1 PAM, MrgX1 antagonist, MrgX1 agonist)
COC(=O)c1cccc(NC(=O)CCNC(=O)c2ccc([N+](=O)[O-])cc2)c1	MrgX1 antagonist -7.8
Cc1ccc(S(=O)(=O)Oc2ccccc2/C=C2/SC(=O)NC2=O)cc1	MrgX1 agonist 26.9
CCC(=O)C1CCCN(C(=O)c2ccc(OC3CCN(C(=O)CCOC)CC3)cc2)C1 (stereo unspecified)	none
CC(NC(=O)c1ccccc1)C(=O)N/N=C/c1ccco1 (stereo unspecified)	none
O=C(NCC1CCCCC1)c1cccnc1Cl	none
COCCN(C(=O)COC(=O)CCc1ccccc1OC)c1c(N)n(Cc2ccccc2)c(=O)[nH]c1=O	MrgX1 antagonist -6
CC(=O)N(C)c1ccc(NS(=O)(=O)c2cccc3nsnc23)cc1	none
O=[N+]([O-])c1nn(-c2ccc3c(c2)OCCO3)n(O)c1=NC1CCN(Cc2ccccc2)CC1	MrgX1 antagonist -5.1
NNC(=O)c1[nH]c2ccc([N+](=O)[O-])cc2c1-c1ccccc1	none
CC(Oc1ccccc1)C(=O)Nc1ccc(C(N)=O)cc1 (stereo unspecified)	none
Cc1cccc2c1N(CCCOc1ccc(C(C)(C)C)cc1)C(=O)C2=O	none
CC(C)=CCOc1ccc([C@@H]2COc3c(ccc4c3C=CC(C)(C)O4)C2)c(O)c1	RGS4 act -9.4
O=C(c1ccccc1[N+](=O)[O-])N1N=C(c2ccccc2)CC1(O)C(F)(F)F (stereo unspecified)	RGS4 act -9.3
Cc1ccc2c(c1)Sc1c(ccc3ccccc13)N2	none
COc1ccc(CCNc2oc(Cc3cccc4ccccc34)nc2C#N)cc1OC	none
C/[N+]([O-])=C\c1coc2ccccc2c1=O	none

Bioassay records (PubChem BioAssay)
